Test results as given in ChEMBL document CHEMBL4152184, “NB 06: From a simple lysosomotropic aSMase inhibitor to tools for elucidating the role of lysosomes in signaling apoptosis and LPS-induced inflammation” (Eur J Med Chem, 2018).
Active and inactive are the calls of the source. The rule behind the calls is not given here.

Legend:
MONO-MAC-6 [1] = test: Downregulation of PTX3 mRNA expression level in human MONO-MAC-6 cells at 5 uM incubated for 30 mins measured after 6 hrs by oligonucleotide array hybridization assay relative to control; type: functional
In short: (§1)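 Total RNA was isolated, transcribed and labeled with DY-647 dye, then co-hybridized with DY-548-labeled cDNA from untreated cells on an inflammation oligonucleotide chip (780 gene probes). Differential expression >1.5 was taken as significant.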

MONO-MAC-6 [2] = test: Upregulation of CCL4 mRNA expression level in LPS-stimulated human MONO-MAC-6 cells at 5 uM preincubated for 30 mins followed by LPS stimulation measured after 6 hrs by oligonucleotide array hybridization assay (reference value: 6.37); type: functional
MONO-MAC-6 [3] = test: Upregulation of IL-6 mRNA expression level in LPS-stimulated human MONO-MAC-6 cells at 5 uM preincubated for 30 mins followed by LPS stimulation measured after 4 hrs by qRT-PCR method (reference value: 76.46); type: functional
MONO-MAC-6 [4] = test: Upregulation of TNFalpha mRNA expression level in LPS-stimulated human MONO-MAC-6 cells at 5 uM preincubated for 30 mins followed by LPS stimulation measured after 4 hrs by qRT-PCR method (reference value: 4.32); type: functional
MONO-MAC-6 [5] = test: Upregulation of TNFalpha mRNA expression level in LPS-stimulated human MONO-MAC-6 cells at 5 uM preincubated for 30 mins followed by LPS stimulation measured after 1 hr by qRT-PCR method (reference value: 1.08); type: functional
MONO-MAC-6 [6] = test: Downregulation of CCL20 mRNA expression level in human MONO-MAC-6 cells at 5 uM incubated for 30 mins measured after 4 hrs by oligonucleotide array hybridization assay relative to control; type: functional; in short: as §1
MONO-MAC-6 [7] = test: Downregulation of CXCL3 mRNA expression level in human MONO-MAC-6 cells at 5 uM incubated for 30 mins measured after 4 hrs by oligonucleotide array hybridization assay relative to control; type: functional; in short: as §1
MONO-MAC-6 [8] = test: Downregulation of PTX3 mRNA expression level in human MONO-MAC-6 cells at 5 uM incubated for 30 mins measured after 2 hrs by oligonucleotide array hybridization assay relative to control; type: functional; in short: as §1
[9] = target: T1, Acid ceramidase (Homo sapiens) (UniProt Q13510); test: Inhibition of acid ceramidase in human PBMC assessed as ratio of C16-ceramide/lipid phosphate level at 10 uM incubated for 30 mins measured after 4 hrs by HPLC method; type: cell-based
T1 sequence (whole entry): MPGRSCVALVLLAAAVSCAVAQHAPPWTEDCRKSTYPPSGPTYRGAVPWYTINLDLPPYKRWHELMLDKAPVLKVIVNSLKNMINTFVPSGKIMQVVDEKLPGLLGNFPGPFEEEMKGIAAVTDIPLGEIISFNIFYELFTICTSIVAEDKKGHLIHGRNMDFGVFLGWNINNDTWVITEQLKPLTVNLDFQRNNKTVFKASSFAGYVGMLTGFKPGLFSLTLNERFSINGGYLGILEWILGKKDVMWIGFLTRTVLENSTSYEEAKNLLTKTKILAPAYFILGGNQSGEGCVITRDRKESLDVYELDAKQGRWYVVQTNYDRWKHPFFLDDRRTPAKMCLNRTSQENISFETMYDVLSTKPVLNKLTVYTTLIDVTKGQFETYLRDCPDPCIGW
In short: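 Human macrophages from primary culture were preincubated 30 min with 10 µM compound. They were then stimulated 4 h with mmLDL (54 µg/mL), TNFalpha (3 ng/mL) or exogenous C6-ceramide (10 µM), or left unstimulated. Individual ceramide species (C16 and C24:1) were quantified in the cell lipid extracts.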

MONO-MAC-6 [10] = test: Downregulation of PTX3 mRNA expression level in human MONO-MAC-6 cells at 5 uM incubated for 30 mins measured after 4 hrs by oligonucleotide array hybridization assay relative to control; type: functional; in short: as §1
MONO-MAC-6 [11] = test: Downregulation of PTGS2 mRNA expression level in LPS-stimulated human MONO-MAC-6 cells at 5 uM preincubated for 30 mins followed by LPS stimulation measured after 6 hrs by oligonucleotide array hybridization assay (reference value: 3.58); type: functional; in short: as §1
PBMC = test: Inhibition of mmLDL-stimulated apoptosis in human PBMC assessed as apoptotic cells at 2 uM preincubated for 30 mins followed by mmLDL stimulation measured after 4 hrs by YO-PRO-1/Hoechst 33342 staining based assay (reference value: 100%); type: functional; parameters: scale not given: the % may be the effect or the level left
In short: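 PBMC pre-incubated 30 min with 2 μM compound, then stimulated with mmLDL (27 μg/mL; line 5) or TNFalpha (3 ng/mL; line 1) for 4 h. Apoptotic cells stained with YO-PRO-1 and all cells with Hoechst 33342. Each plate had control, stimulus, compound alone and compound plus stimulus; n = 3. Values are on a 0% (untreated control, corrected for spontaneous apoptosis) to 100% (stimulus alone) scale; means ± SE.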

MONO-MAC-6 [12] = test: Downregulation of CCL20 mRNA expression level in human MONO-MAC-6 cells at 5 uM incubated for 30 mins measured after 2 hrs by oligonucleotide array hybridization assay relative to control; type: functional; in short: as §1
MONO-MAC-6 [13] = test: Upregulation of IL23A mRNA expression level in LPS-stimulated human MONO-MAC-6 cells at 5 uM preincubated for 30 mins followed by LPS stimulation measured after 1 hr by qRT-PCR method (reference value: 1.10); type: functional
[14] = target: T1, Acid ceramidase (Homo sapiens); test: Inhibition of C2-dihydroceramide-stimulated acid ceramidase in human PBMC assessed as reduction in C16-ceramide level at 10 uM preincubated for 30 mins followed by C2-dihydroceramide stimulation measured after 4 hrs by HPLC method; type: cell-based
MONO-MAC-6 [15] = test: Downregulation of IL-6 mRNA expression level in human MONO-MAC-6 cells at 5 uM incubated for 30 mins measured after 6 hrs by qRT-PCR method relative to control; type: functional
MONO-MAC-6 [16] = test: Decrease in inflammation-related genes in LPS-stimulated human MONO-MAC-6 cells preincubated for 30 mins followed by LPS stimulation measured after 6 hrs by microarray analysis; type: functional, cell-based; in short: as §1
MONO-MAC-6 [17] = test: Upregulation of CXCL2 mRNA expression level in human MONO-MAC-6 cells at 5 uM incubated for 30 mins measured after 2 hrs by oligonucleotide array hybridization assay relative to control; type: functional
MONO-MAC-6 [18] = test: Upregulation of CXCL3 mRNA expression level in LPS-stimulated human MONO-MAC-6 cells at 5 uM preincubated for 30 mins followed by LPS stimulation measured after 4 hrs by oligonucleotide array hybridization assay (reference value: 13.52); type: functional
MONO-MAC-6 [19] = test: Downregulation of TNFalpha mRNA expression level in human MONO-MAC-6 cells at 5 uM incubated for 30 mins measured after 6 hrs by qRT-PCR method relative to control; type: functional

For `COc1ccc(CCN(C)CCCn2c3ccccc3c3ccccc32)cc1`, the “fold change (FC)” value (MONO-MAC-6 [1]) was 3.91, the “fold change (FC)” value (MONO-MAC-6 [2]) was 1.16 and the “fold change (FC)” value (MONO-MAC-6 [3]) was 29.11. For the same molecule, the “fold change (FC)” value (MONO-MAC-6 [4]) was 1.37, the “fold change (FC)” value (MONO-MAC-6 [5]) was 1.23 and the “fold change (FC)” value (MONO-MAC-6 [6]) was 1.4. For the same molecule, the “fold change (FC)” value (MONO-MAC-6 [7]) was 1.21, the “fold change (FC)” value (MONO-MAC-6 [8]) was 1.61 and the Ratio [9] was 0.38. The “fold change (FC)” value (MONO-MAC-6 [10]) was 1.93, the “fold change (FC)” value (MONO-MAC-6 [11]) was 1.06 and the Activity (PBMC) was 33 - 49%. The “fold change (FC)” value (MONO-MAC-6 [12]) was 1, the “fold change (FC)” value (MONO-MAC-6 [13]) was 1.03 and the inhibition [14] was “inactive”. For the same molecule, the “fold change (FC)” value (MONO-MAC-6 [15]) was 46.64, the Activity (MONO-MAC-6 [16]) was “Active” and the “fold change (FC)” value (MONO-MAC-6 [17]) was 1.11. The “fold change (FC)” value (MONO-MAC-6 [18]) was 8.83 and the “fold change (FC)” value (MONO-MAC-6 [19]) was 2.08.
